Experiment [1] has as its target Human immunodeficiency virus type 1 protease (Human immunodeficiency virus 1) (UniProt Q72874). Particulars: 10 uM.
For experiment [2], the target named is T1, Human immunodeficiency virus type 1 protease (Human immunodeficiency virus 1, UniProt Q72874). Put plainly: Inhibition concentration against HIV-1 protease. The method, boiled down:
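Purified HIV-1 protease (30 nM) added after 5 min preincubation of 60.8 µM chromophoric HIV substrate III with inhibitor (DMSO, final below 2.5%). Buffer: 50 mM each glycine, sodium acetate, MES and Tris-HCl, 1.0 M NaCl, 1 mM EDTA, 1 mM DTT, pH 5.5, 37 °C. Cleavage rate from absorbance change at 300 nm. IC50 from activity versus log inhibitor concentration.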

The target of experiment [3] is T1, Human immunodeficiency virus type 1 protease. In words: Binding affinity against HIV-1 protease. The method, boiled down: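 Ki from the activity of 20 nM HIV-1 protease across a matrix of substrate (HIV substrate III at 10, 20, 50 and 100 µM) and at least three inhibitor levels: roughly the estimated Ki and 2–4 times it. Tight-binding rate equation fitted by nonlinear regression. Buffer and read-out as in the spectrophotometric cleavage assay.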

Structures are written as SMILES.

By inhibition is commonly meant the percentage by which the read-out fell short of the control. One may read the IC50 as the concentration that inhibits the measured activity by half. The term Ki denotes the dissociation constant of the complex between target and ligand, obtained from inhibition or displacement.

On to `O=C1N(Cc2ccccc2)[C@@H](COc2ccccc2)[C@@H](O)[C@H](O)[C@H](COc2ccccc2)N1Cc1ccccc1`, for which, in experiment [1], the inhibition worked out at 15%.
Regarding `O=S1(=O)N(Cc2ccccc2)[C@H](COc2ccccc2)[C@H](O)[C@@H](O)[C@@H](COc2ccccc2)N1Cc1ccccc1`, the 50% inhibitory concentration (IC50) in experiment [2] was determined as 200 nM.
In the case of `O=C1N(Cc2ccccc2)[C@@H](COc2ccccc2)[C@H](O)[C@@H](O)[C@H](COc2ccccc2)N1Cc1ccccc1`, the inhibition in experiment [1] turned out to be 10%.
For `COC(=O)c1ccc(CN2C(=O)N(Cc3ccc(C(=O)OC)cc3)[C@H](COc3ccccc3)[C@H](O)[C@@H](O)[C@H]2COc2ccccc2)cc1`, the midpoint of inhibition in experiment [2], the IC50, lay at 8000 nM.
In turn, `O=C1N(Cc2ccccc2)[C@H](COc2ccccc2)[C@@H](O)[C@H](O)[C@@H](COc2ccccc2)N1Cc1ccccc1` had an inhibition in experiment [1] of 0%.
`O=C1N(Cc2ccc(CO)cc2)[C@H](COc2ccccc2)[C@H](O)[C@@H](O)[C@@H](COc2ccccc2)N1Cc1ccc(CO)cc1` yielded an IC50 in experiment [2] of 10 nM. This compound came in with a Ki in experiment [3] of 0.23 nM.
`O=C1N(Cc2ccc(CO)cc2)[C@H](Cc2ccccc2)[C@H](O)[C@@H](O)[C@@H](Cc2ccccc2)N1Cc1ccc(CO)cc1` [DMP-323] yielded an IC50 in experiment [2] of 15 nM.
With `O=C1N(Cc2ccccc2)[C@H](COc2ccccc2)[C@H](O)[C@@H](O)[C@@H](COc2ccccc2)N1Cc1ccccc1`, the half-maximal inhibitory concentration (IC50) in experiment [2] is 80 nM.
In experiment [2], `O=C1N(Cc2ccccc2)[C@H](CCc2ccccc2)[C@H](O)[C@@H](O)[C@@H](CCc2ccccc2)N1Cc1ccccc1` came in with a half-maximal inhibitory concentration (IC50) of 4000 nM. The same compound showed an inhibitory constant (Ki) in experiment [3] of 214 nM.
Regarding `O=S1(=O)N(Cc2ccccc2)[C@H](CCc2ccccc2)[C@H](O)[C@@H](O)[C@@H](CCc2ccccc2)N1Cc1ccccc1`, the half-inhibitory concentration (IC50) in experiment [2] came out at 200 nM. Further, in experiment [3], affinity was put at a Ki of 14.7 nM.
`O=C1N(Cc2ccccc2)[C@H](CCCc2ccccc2)[C@H](O)[C@@H](O)[C@@H](CCCc2ccccc2)N1Cc1ccccc1` came in with a half-inhibitory concentration (IC50) in experiment [2] of 10000 nM. Moreover, the Ki in experiment [3] was 570 nM.

The values are drawn from ChEMBL document CHEMBL1129971, “Cyclic HIV-1 protease inhibitors derived from mannitol: synthesis, inhibitory potencies, and computational predictions of binding affinities” (J Med Chem, 1997).
